{"source": "the RNAGym collection of RNA variant scans (doi:10.1038/nmeth.2970)", "parents": {"B1": {"name": "NELF-E aptamer (parent)", "chain": "CCCAACGACUGCCGAGCGAGAUUACGCUUGAGCGCCCCACUGAGGAUGCCCACGGGCGAUUGGGGCACGG"}}}
{"variants_of": "B1", "assay": "HiTS-RAP", "settings": "with NELF-E (Drosophila)", "method_in_brief": "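Aptamer DNA templates carrying a T7 promoter and ter site were sequenced on an Illumina GAIIx flowcell, then transcribed in situ by T7 RNA polymerase and halted by GST-Tus (30 minutes, 37°C). Clusters were imaged after 30-minute room-temperature equilibration with NELF-E-mOrange at 0.064 to 1000 nM in HEPES binding buffer, and only the first binding curve was used. Intensities were normalised to sequencing intensity and averaged per sequence. Kd came from weighted Hill fits, keeping fits with variance below 1,000,000.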", "units": {"Kd": "nM"}}
{"variant": "CCCAAGGACUGCCGAGCGAGAUUACGCUCGAGCGCCCCACUGAGGAUGCCCACGGGCGAUUGGGGCACGG", "Kd": 4.69}
{"variant": "CCCAAGGACUGCCGAGCGAGAUUACGCUAGAGCGCCCCACUGAGGAUGCCCACGGGCGAUUGGGGCACGG", "Kd": 5.51}
{"variant": "CCCAAGGACUGCCGAGCGAGAUUACGCUGGAGCGCCCCACUGAGGAUGCCCACGGGCGAUUGGGGCACGG", "Kd": 4.97}
{"variant": "CCCAAGGACUGCCGAGCGAGAUUACGCCUGAGCGCCCCACUGAGGAUGCCCACGGGCGAUUGGGGCACGG", "Kd": 9}
{"variant": "CCCAAGGACUGCCGAGCGAGAUUACGCAUGAGCGCCCCACUGAGGAUGCCCACGGGCGAUUGGGGCACGG", "Kd": 5.13}
{"variant": "CCCAAGGACUGCCGAGCGAGAUUACGCGUGAGCGCCCCACUGAGGAUGCCCACGGGCGAUUGGGGCACGG", "Kd": 6.54}
{"variant": "CCCAAUGACUGCCGAGCGGGAUUACGCUUGAGCGCCCCACUGAGGAUGCCCACGGGCGAUUGGGGCACGG", "Kd": 6.06}
{"variant": "CCCAAUGUCUGCCGAGCGAGAUUACGCUUGAGCGCCCCACUGAGGAUGCCCACGGGCGAUUGGGGCACGG", "Kd": 7.13}
{"variant": "CCCAAUGGCUGCCGAGCGAGAUUACGCUUGAGCGCCCCACUGAGGAUGCCCACGGGCGAUUGGGGCACGG", "Kd": 6.02}
{"variant": "CCCAAGGACUGCCGAGCGAGAUUACGCUUGAGCGCCCCACUGAGGAUGCCCACGGGCGAUUGGGUCACGG", "Kd": 6.3}
{"variant": "CCCAAGGACUGCCGAGCGAGAUUACGCUUGAGCGCCCCACUGAGGAUGCCCACGGGCGAUUGGGACACGG", "Kd": 4.46}
{"variant": "CCCAAGGACUGCCGAGCGAGAUUACGCUUGAGCGCCCCACUGAGGAUGCCCACGGGCGAGUGGGGCACGG", "Kd": 5.7}
{"variant": "CCCAAGGACUGCCGAGCGAGAUUACGCUUGAGCGCCCCACUGAGGAUGCCCACGGGCGACUGGGGCACGG", "Kd": 10.3}
{"variant": "CCCAAGGACUGCCGAGCGAGAUUACGCUUGAGCGCCCCACUGAGGAUGCCCACGGGCGAAUGGGGCACGG", "Kd": 10.9}
{"variant": "CCCAAUGACUGCCGUGCGAGAUUACGCUUGAGCGCCCCACUGAGGAUGCCCACGGGCGAUUGGGGCACGG", "Kd": 6.25}
{"variant": "CCCAAUGACUGCCGAGCGAGAUUACGCUUGAGCGCCCCACUGAGGAUGCCCACGGGCGAUUGGGGCACGG", "Kd": 5.29}
{"variant": "CCCAAGGACUGCCGAGCGAGAUUACGCUUGAGCGCCCCACUGAGGAGGCCCACGGGCGAUUGGGGCACGG", "Kd": 6.93}
{"variant": "CCCAAGGACUGCCGAGCGAGAUUACGCUUGAGCGCCCCACUGAGGAAGCCCACGGGCGAUUGGGGCACGG", "Kd": 10.5}
{"variant": "CCCAAGGACCGCCGAGCGAGAUUACGCUUGAGCGCCCCACUGAGGAUGCCCACGGGCGAUUGGGGCACGG", "Kd": 5.34}
{"variant": "CCCAAGGACAGCCGAGCGAGAUUACGCUUGAGCGCCCCACUGAGGAUGCCCACGGGCGAUUGGGGCACGG", "Kd": 5.16}
{"variant": "CCCAAGGACGGCCGAGCGAGAUUACGCUUGAGCGCCCCACUGAGGAUGCCCACGGGCGAUUGGGGCACGG", "Kd": 4.77}
{"variant": "CCCAAGGACUGCCGAGCGAGAUUACGCUUGAGCGCCCCACGGAGGAUGCCCACGGGCGAUUGGGGCACGG", "Kd": 5.12}
{"variant": "CCCAAGGACUGCCGAGCGAGAUUACGCUUGAGCGCCCCACAGAGGAUGCCCACGGGCGAUUGGGGCACGG", "Kd": 103}
{"variant": "CCCAAGGACUGCCGAGCGAGAUUACGCUUGAGCGCCCCACCGAGGAUGCCCACGGGCGAUUGGGGCACGG", "Kd": 64.8}
{"variant": "CCCAAUGACUGCCGAGCGAGAUUACGCUUGAGCGCCCCGCUGAGGAUGCCCACGGGCGAUUGGGGCACGG", "Kd": 11.6}
{"variant": "CCCAAUGACUGCCGAGCGAGAUUGCGCUUGAGCGCCCCACUGAGGAUGCCCACGGGCGAUUGGGGCACGG", "Kd": 5.94}
{"variant": "CCCAAGGACUGCCGAGCGAGAUAACGCUUGAGCGCCCCACUGAGGAUGCCCACGGGCGAUUGGGGCACGG", "Kd": 5.12}
{"variant": "CCCAAGGACUGCCGAGCGAGAUGACGCUUGAGCGCCCCACUGAGGAUGCCCACGGGCGAUUGGGGCACGG", "Kd": 4.81}
{"variant": "CCCAAGGACUGCCGAGCGAGAUCACGCUUGAGCGCCCCACUGAGGAUGCCCACGGGCGAUUGGGGCACGG", "Kd": 4.4}
{"variant": "CCCAAGGACUGCCGAGCGAGAUUACGCUUGAGCGCCCCACUGAGGAUGCCCACGGGCGAUCGGGGCACGG", "Kd": 74.8}
{"variant": "CCCAAGGACUGCCGAGCGAGAUUACGCUUGAGCGCCCCACUGAGGAUGCCCACGGGCGAUAGGGGCACGG", "Kd": 38.7}
{"variant": "CCCAAGGACUGCCGAGCGAGAUUACGCUUGAGCGCCCCACUGAGGAUGCCCACGGGCGAUGGGGGCACGG", "Kd": 7}
{"variant": "CCCAAUGACUGCCGAGCGAGAUUACGCUUGGGCGCCCCACUGAGGAUGCCCACGGGCGAUUGGGGCACGG", "Kd": 8.72}
{"variant": "CCCAAGGACUGCCGAGCGAGAGUACGCUUGAGCGCCCCACUGAGGAUGCCCACGGGCGAUUGGGGCACGG", "Kd": 5.09}
{"variant": "CCCAAGGACUGCCGAGCGAGACUACGCUUGAGCGCCCCACUGAGGAUGCCCACGGGCGAUUGGGGCACGG", "Kd": 5.08}
{"variant": "CCCAAUGACUGCCGAGCGAGGUUACGCUUGAGCGCCCCACUGAGGAUGCCCACGGGCGAUUGGGGCACGG", "Kd": 7.12}
{"variant": "CCCAAGGACUGCCGAGCGAGAUUACGCUUGAGCGCCCCACUGAGGAUGCCCACGGGCGAUUGGAGCACGG", "Kd": 7.6}
{"variant": "CCCAAGGACUGCCGAGCGAGAUUACGCUUGAGCGCCCCACUGAGGAUGCCCACGGGCGAUUGGCGCACGG", "Kd": 6.39}
{"variant": "CCCAAGGACUGCCGAGCGAGAUUACGCUUGAGCGCCCCACUGAGGAUGCCCACGGGCGAUUGGUGCACGG", "Kd": 6.35}
